Test results reported in ChEMBL document CHEMBL2331340, “Novel antitumor indolizino[6,7-b]indoles with multiple modes of action: DNA cross-linking and topoisomerase I and II inhibition” (J Med Chem, 2013).
Activity calls are given as the source filed them. The calls are words filed in the database; no cut-off is given here.

Key:
[1] = Cell cycle arrest in human CL141T cells assessed as accumulation at G2/M phase at 2 x IC50 after 24 hrs by propidium iodide staining-based FACS flow cytometric analysis; type: functional
In short: (§1)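 CL141T cells treated at 0.5-, 1- and 2-fold IC50 for 24, 48 and 72 h. Cells fixed in ice-cold 70% EtOH, then stained with 4 μg/mL propidium iodide in PBS with 1% Triton X-100 and 0.1 mg/mL RNase A. Phase distribution from flow cytometry DNA histograms; sub-G1 fraction scored as well.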

[2] = system: PC-3; assay: Cytotoxicity against human PC3 cells after 72 hrs by Alamar blue assay; type: functional, cell-based; details: PC-3, 72 h
In short: (§2)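 Cells exposed to compound for 72 h, then Alamar blue added with a further 10−12 h at 37 °C and a spectrophotometric read. IC50 from six or seven concentrations by median-effect analysis; mean ± STDEV, n = 3. CL141T is a line derived from a patient lung tumor passaged as a SCID mouse xenograft.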

[3] = system: NCI-H460; assay: Induction of apoptosis in human H460 cells assessed as increase in cleaved caspase 3 expression at IC50 after 24 to 72 hrs by Western blotting analysis; type: functional, cell-based
In short: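 H460 cells treated at IC50 for 24 and 72 h. Lysate proteins separated by SDS-PAGE and blotted to nitrocellulose, blocked in 5% milk/PBST. Primary antibodies to caspase-3, caspase-7, PARP (full-length and cleaved) and β-actin applied for 1 h at room temperature or overnight at 4 °C; HRP secondary with ECL detection.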

[4] = Cytotoxicity against human OECM1 cells after 72 hrs by Alamar blue assay; type: functional, cell-based; details: OECM1, 72 h; in short: as §2
[5] = Half life in rat plasma at 1 to 10 ug/mL after 1 to 4 hrs by HPLC analysis; type: ADME, cell-free
In short: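 Rat plasma spiked at 1 and 10 μg/mL and held 1, 2, 3 and 4 h at room temperature. Protein precipitated with acetonitrile containing 10 μg/mL propyl paraben internal standard, centrifuged, filtered. Analysed by reversed-phase C18 HPLC in acetonitrile/10 mM NaH2PO4 pH 4.5 (32:68). Stability given as mean relative error, at least three replicates per concentration.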

[6] = Cytotoxicity against human HEL299 cells; type: cell-based; details: HEL 299
[7] = system: HCT-116; assay: Cytotoxicity against human HCT116 cells after 72 hrs by Alamar blue assay; type: functional, cell-based; details: HCT-116, 72 h; in short: as §2
[8] = system: MES-SA; assay: Resistance factor, ratio of IC50 for human MES-SA/Dx5 cells to IC50 for human MES-SA cells; type: functional
[9] = biological target: T1, DNA topoisomerase 1 (Homo sapiens) (UniProt P11387); assay: Inhibition of DNA topoisomerase 1 (unknown origin)-mediated relaxation of supercoiled pHOT DNA at 25 to 200 uM after 30 to 45 mins by agarose gel electrophoresis
T1 sequence (whole entry): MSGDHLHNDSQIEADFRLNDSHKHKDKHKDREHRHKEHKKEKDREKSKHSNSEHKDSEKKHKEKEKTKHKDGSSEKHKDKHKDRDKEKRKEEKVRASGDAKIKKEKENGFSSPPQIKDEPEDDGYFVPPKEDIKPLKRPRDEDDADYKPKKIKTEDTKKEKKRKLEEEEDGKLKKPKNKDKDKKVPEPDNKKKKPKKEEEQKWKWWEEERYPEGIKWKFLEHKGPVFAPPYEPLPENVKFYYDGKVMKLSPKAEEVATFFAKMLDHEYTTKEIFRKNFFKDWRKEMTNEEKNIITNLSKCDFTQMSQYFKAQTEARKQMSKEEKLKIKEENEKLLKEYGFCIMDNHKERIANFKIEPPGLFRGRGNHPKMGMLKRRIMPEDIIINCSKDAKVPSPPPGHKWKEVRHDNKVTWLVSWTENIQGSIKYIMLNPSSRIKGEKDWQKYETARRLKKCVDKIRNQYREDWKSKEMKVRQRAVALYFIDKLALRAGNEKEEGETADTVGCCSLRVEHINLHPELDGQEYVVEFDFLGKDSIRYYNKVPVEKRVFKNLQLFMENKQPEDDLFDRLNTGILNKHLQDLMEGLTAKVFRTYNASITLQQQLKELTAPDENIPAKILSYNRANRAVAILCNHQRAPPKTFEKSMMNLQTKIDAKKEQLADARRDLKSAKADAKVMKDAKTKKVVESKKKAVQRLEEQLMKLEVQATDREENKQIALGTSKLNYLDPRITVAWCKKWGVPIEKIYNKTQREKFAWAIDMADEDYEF
In short: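 Supercoiled pHOT DNA (200 ng) and compound in 10 mM Tris-HCl pH 7.9 with 1 mM EDTA at 37 °C. Reaction started with 1 unit topo I, run 30−45 min, stopped with 10% SDS. Products separated on 1% agarose at 50 V for 90 min and stained with ethidium bromide.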

[10] = system: Escherichia coli; assay: Induction of Escherichia coli pEGFP-N1 DNA interstrand cross-linking at 1 to 10 uM after 2 hrs by alkaline agarose gel shift assay
In short: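 Plasmid pEGFP-N1 DNA (1500 ng) incubated with compound at 1, 5 and 10 μM in 3 mM NaCl/1 mM sodium phosphate pH 7.4/1 mM EDTA, 2 h at 37 °C. DNA then BamHI-linearized, EtOH-precipitated, denatured in 0.5 N NaOH/10 mM EDTA, run on 0.8% alkaline agarose at 4 °C (18 V, 22 h), stained with ethidium bromide.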

[11] = Cell cycle arrest in human CL141T cells assessed as accumulation at S phase at 1 x IC50 to 2 x IC50 after 24 hrs by propidium iodide staining-based FACS flow cytometric analysis; type: functional; in short: as §1
[12] = system: Mus musculus; assay: Toxicity in nude mouse xenografted with human HT-29 cells assessed as body weight loss at 25 mg/kg, iv qd administered 4 days measured for 20 days; type: organism-based; parameters: dose 25 mg/kg, route intravenous; details: in vivo, 480 h
[13] = Cell cycle arrest in human CL141T cells assessed as accumulation at sub-G1 phase at 0.5 x IC50 to 2 x IC50 after 72 hrs by propidium iodide staining-based FACS flow cytometric analysis; type: functional; in short: as §1

half-life [5]: 12.4 h
inhibition [9]: Active
Activity [10]: Active
SMILES: Cc1c(CO)c(CO)c2n1Cc1c(c3ccccc3n1C)C2
Activity [1]: inactive
IC50 [2]: 610 nM
Activity [3]: Active
IC50 [4]: 960 nM
IC50 [6]: 2790 nM
IC50 [7]: 1000 nM
Ratio IC50 [8]: 0.52
Activity [11]: Active
Activity [12]: Toxic
Activity [13]: Active
